Reference: ChEMBL document CHEMBL1126589, “Substituted 3-(phenylmethyl)-1H-indole-5-carboxamides and 1-(phenylmethyl)indole-6-carboxamides as potent, selective, orally active antagonists of the peptidoleukotrienes” (J Med Chem, 1993)

Assays:
[1] = molecular target: T1, Cysteinyl leukotriene receptor 1 (Cavia porcellus, UniProt Q2NNR5); experiment: Binding affinity against leukotriene receptor (LTD4) from guinea pig lung parenchymal membranes using [3H]LTD4 as radio ligand; format: tissue-based, Lung parenchyma
T1 sequence (Q2NNR5 whole entry): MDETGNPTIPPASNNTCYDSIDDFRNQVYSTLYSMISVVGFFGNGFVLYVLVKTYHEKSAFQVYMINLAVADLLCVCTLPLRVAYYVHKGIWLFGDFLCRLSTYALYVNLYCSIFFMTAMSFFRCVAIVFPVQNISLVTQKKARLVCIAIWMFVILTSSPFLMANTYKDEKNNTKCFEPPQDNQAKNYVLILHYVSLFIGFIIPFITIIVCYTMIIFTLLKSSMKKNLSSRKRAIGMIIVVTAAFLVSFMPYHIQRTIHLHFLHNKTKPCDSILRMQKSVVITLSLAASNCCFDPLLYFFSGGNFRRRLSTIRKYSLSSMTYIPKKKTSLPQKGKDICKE
Method in brief: (§1)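 Displacement of [3H]LTD4 from guinea pig lung parenchymal membranes; Ki is the mean of two experiments run in duplicate with separate batches, reported as pKi (-log Ki).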

[2] = molecular target: T2, Cysteinyl leukotriene receptor 1 (Cavia porcellus) (UniProt Q2NNR5); experiment: Binding affinity against leukotriene receptor (LTE4) from guinea pig tracheal spirals; format: tissue-based
T2 sequence (whole entry): T1 sequence (Q2NNR5 whole entry)
Method in brief: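 Functional antagonism in isolated guinea pig tracheal spirals contracted with LTE4 as agonist; KB derived from concentration-response curves, n = number of curves.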

Cavia porcellus [3] = experiment: Effective dose against LTD4-induced bronchoconstriction in guinea pig after peroral administration; format: functional; conditions: po
Method in brief: (§2)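 Conscious guinea pigs challenged with LTD4 ("dyspnea" model) after oral or intravenous dosing; percent protection from LTD4-induced dyspnea plotted against dose to derive ED50; po/iv ratio taken from the oral and intravenous ED50 values.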

[4] = molecular target: T1, Cysteinyl leukotriene receptor 1; experiment: Binding affinity to the leukotriene receptor (LTD4) from guinea pig lung parenchymal membranes assayed using [3H]LTD4 as radioligand; format: tissue-based, Lung parenchyma; method in brief: as §1
Cavia porcellus [5] = experiment: Effective dose against LTD4-induced bronchoconstriction in guinea pig after intravenous administration; format: functional; method in brief: as §2
[6] = ED50 ratio of LTD4 peroral administration / LTD4 intravenous administration; format: functional; method in brief: as §2
Rattus norvegicus [7] = experiment: Integrated area under the blood concentration vs time curve for the period 0-24 hr postdose of 1 mg/kg (normalized to a 1 mg/kg dose) in rat; format: ADME, organism-based; set-up: dose 1 mg/kg, time < 24 hr; conditions: in vivo
Method in brief: (§3)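 Sprague-Dawley rats, fasted overnight, cannulated in carotid artery and/or jugular vein at least 20 h before dosing. Oral doses 1 or 2.5 mg/kg, iv 2.5 mg/kg via jugular cannula, in polyethylene glycol/phosphate buffered saline. Unchanged compound in whole blood measured by HPLC over 0–24 h; AUC by trapezoidal rule; values also normalized to 1.0 mg/kg.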

Rattus norvegicus [8] = experiment: Maximum concentration in whole blood recorded in the period 0-24 hr postdose of 1 mg/kg in rat (normalized to a 1 mg/kg dose); format: ADME, organism-based; set-up: dose 1 mg/kg; conditions: in vivo; method in brief: as §3
Rattus norvegicus [9] = experiment: Integrated area under the blood concentration vs time curve for the period 0-24 hr postdose of 2.5 mg/kg (normalized to a 1 mg/kg dose) in rat; format: ADME, organism-based; set-up: dose 2.5 mg/kg, time < 24 hr; conditions: in vivo; method in brief: as §3
[10] = Integrated area under the blood concentration vs time curve for the period 0-24 hr postdose of 5.0 mg/kg (normalized to a 1 mg/kg dose) GP; format: ADME, organism-based; set-up: dose 5 mg/kg, time < 24 hr; conditions: guinea pig, in vivo
Method in brief: (§4)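 Guinea pigs, fasted overnight and cannulated at least 20 h beforehand, given 5 mg/kg orally and intravenously (jugular cannula) in polyethylene glycol/phosphate buffered saline.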

[11] = Maximum concentration in whole blood recorded in the period 0-24 hr postdose of 2.5 mg/kg in rat (normalized to a 1 mg/kg dose); format: ADME, organism-based; set-up: dose 2.5 mg/kg; conditions: in vivo; method in brief: as §3
[12] = Maximum concentration in whole blood recorded in the period 0-24 hr postdose of 5.0 mg/kg GP (normalized to a 1 mg/kg dose); format: ADME, organism-based; set-up: dose 5 mg/kg; conditions: guinea pig, in vivo; method in brief: as §4
[13] = Bioavailability was determined in GP; format: ADME, organism-based, Cavia porcellus; conditions: guinea pig, in vivo; method in brief: as §4
[14] = Bioavailability in rat; format: ADME, organism-based; conditions: in vivo; method in brief: as §3
Rattus norvegicus [15] = experiment: Integrated area under the blood concentration vs time curve for the period 0-24 hr postdose of 1 mg/kg in rat; format: ADME, organism-based; set-up: time < 24 hr, dose 1 mg/kg; conditions: in vivo
[16] = Maximum concentration in whole blood recorded in the period 0-24 hr postdose of 1 mg/kg in rat; format: ADME, organism-based; set-up: dose 1 mg/kg

| Ki [1] [nM] | pKB [2] | Ki [4] [nM] | Structure (SMILES) | ED50 (Cavia porcellus [3]) [µmol/kg] | ED50 (Cavia porcellus [5]) [µmol/kg] | further results |
| --- | --- | --- | --- | --- | --- | --- |
| 6.31 | 8.6 | – | COc1cc(C(=O)NS(=O)(=O)c2ccccc2C)ccc1Cc1cn(C)c2ccc(C(=O)NCC(C)C)cc12 | > 30 | – | – |
| – | – | 126 | CCCCC(CC)NC(=O)c1ccc2c(c1)c(Cc1ccc(C(=O)NS(=O)(=O)c3ccccc3C)cc1OC)cn2C (stereo not drawn) | – | – | – |
| – | – | 2.51 | CCC(CC)CNC(=O)c1ccc2c(c1)c(Cc1ccc(C(=O)NS(=O)(=O)c3ccccc3C)cc1OC)cn2C1CCCC1 | – | – | – |
| – | 8.4 | 3.16 | COc1cc(C(=O)NS(=O)(=O)c2ccccc2C)ccc1Cc1cn(C)c2ccc(C(=O)NCC3CCCC3)cc12 | – | 0.69 | Ratio [6]: 28 |
| – | 8.8 | 0.501 | CCC(CC)CNC(=O)c1ccc2c(c1)c(Cc1ccc(C(=O)NS(=O)(=O)c3ccccc3C)cc1OC)cn2C(C)C | 4.7 | 0.02 | Ratio [6]: 300 |
| 1.26 | 8.8 | – | CCCc1cn(Cc2ccc(C(=O)NS(=O)(=O)c3ccccc3C)cc2OC)c2cc(C(=O)NCC(CC)CC)ccc12 | – | – | – |
| – | 8.7 | 0.316 | CCCn1cc(Cc2ccc(C(=O)NS(=O)(=O)c3ccccc3C)cc2OC)c2cc(C(=O)NCC3CCCC3)ccc21 | 4.8 | 0.03 | AUC (Rattus norvegicus [7]): 1610 ng·h/mL; Cmax (Rattus norvegicus [8]): 106 ng/mL; Ratio [6]: 179 |
| – | 8.9 | 10 | COc1cc(C(=O)NS(=O)(=O)c2ccccc2C)ccc1Cn1cc(C)c2ccc(C(=O)NCC3CCCC3)cc21 | ~30 | 1.62 | Ratio [6]: ~20 |
| – | 8.5 | 6.31 | CCCC(C)CNC(=O)c1ccc2c(c1)c(Cc1ccc(C(=O)NS(=O)(=O)c3ccccc3C)cc1OC)cn2C (stereo not drawn) | – | – | – |
| – | 8.2 | 3.16 | CCc1cn(Cc2ccc(C(=O)NS(=O)(=O)c3ccccc3C)cc2OC)c2cc(C(=O)NCC(CC)CC)ccc12 | – | – | – |
| – | – | 100 | COc1cc(C(=O)NS(=O)(=O)c2ccccc2C)ccc1Cc1cn(C)c2ccc(C(=O)NC3CCCCC3)cc12 | – | – | – |
| 1 | – | – | CCC(CC)CNC(=O)c1ccc2c(CC3CCCC3)cn(Cc3ccc(C(=O)NS(=O)(=O)c4ccccc4C)cc3OC)c2c1 | – | – | – |
| – | 9.3 | – | COc1cc(C(=O)NS(=O)(=O)c2ccccc2C)ccc1Cn1cc(C)c2ccc(NC(=O)CC3CCCC3)cc21 | 0.3 | – | – |
| 2510 | – | – | CCCn1cc(Cc2ccc(C(=O)O)cc2OC)c2cc(C(=O)NCC(C)C)ccc21 | – | – | – |
| 25.1 | – | – | CCC(CC)CNC(=O)c1ccc2c(CCc3ccccc3)cn(Cc3ccc(C(=O)NS(=O)(=O)c4ccccc4C)cc3OC)c2c1 | – | – | – |
| – | 8.4 | 2.51 | CCC(CC)CNC(=O)c1ccc2c(C)cn(Cc3ccc(C(=O)NS(=O)(=O)c4ccccc4C)cc3OC)c2c1 | – | – | – |
| 7.94 | 7.6 | – | CCCn1cc(Cc2ccc(C(=O)NS(=O)(=O)c3ccccc3)cc2OC)c2cc(C(=O)NCC(C)C)ccc21 | – | – | – |
| – | 8.3 | 1.26 | CCC(CC)CNC(=O)c1ccc2c(c1)c(Cc1ccc(C(=O)NS(=O)(=O)c3ccccc3C)cc1OC)cn2Cc1ccccc1 | – | – | – |
| – | 8.7 | 5.01 | CCC(C)CNC(=O)c1ccc2c(c1)c(Cc1ccc(C(=O)NS(=O)(=O)c3ccccc3C)cc1OC)cn2C (stereo not drawn) | 20 | 1.39 | Ratio [6]: 14 |
| 3.98 | 7.7 | – | CCCn1cc(Cc2ccc(C(=O)NS(=O)(=O)c3ccccc3)cc2OC)c2cc(C(=O)NCC(CC)CC)ccc21 | – | – | – |
| 2.51 | – | – | CCC(CC)CNC(=O)c1ccc2c(CC3CCCCC3)cn(Cc3ccc(C(=O)NS(=O)(=O)c4ccccc4C)cc3OC)c2c1 | – | – | – |

| Ki [1] [nM] | pKB [2] | Ki [4] [nM] | Structure (SMILES) | ED50 (Cavia porcellus [3]) [µmol/kg] | ED50 (Cavia porcellus [5]) [µmol/kg] | further results |
| --- | --- | --- | --- | --- | --- | --- |
| 6.31 | 8.2 | – | CCC(CC)CNC(=O)c1ccc2c(CC(C)C)cn(Cc3ccc(C(=O)NS(=O)(=O)c4ccccc4C)cc3OC)c2c1 | – | – | – |
| – | 8.9 | 0.794 | CCCn1cc(Cc2ccc(C(=O)NS(=O)(=O)c3ccccc3C)cc2OC)c2cc(C(=O)NCC(CC)CC)ccc21 | 5.6 | 0.04 | Ratio [6]: 137 |
| – | 9.7 | – | COc1cc(C(=O)NS(=O)(=O)c2ccccc2C)ccc1Cc1cn(C)c2ccc(NC(=O)CC3CCCC3)cc12 | 0.41 | 0.02 | Ratio [6]: 22 |
| – | 9.5 | 1 | CCC(CC)CNC(=O)c1ccc2c(c1)c(Cc1ccc(C(=O)NS(=O)(=O)c3ccccc3C)cc1OC)cn2CC | 5.3 | 0.07 | AUC (Rattus norvegicus [9]): 4070 ng/h/mL; AUC [10]: 207 ng·h/mL; Cmax [11]: 540 ng/mL; Cmax [12]: 92 ng/mL; bioavailability [13]: 5.1%; bioavailability [14]: 28.1%; Ratio [6]: 81 |
| – | – | 15.8 | COc1cc(C(=O)NS(=O)(=O)c2ccccc2C)ccc1Cc1cn(C)c2ccc(C(=O)NCCC(C)C)cc12 | – | – | – |
| – | – | 100 | CCCC1CCN(C(=O)c2ccc3c(c2)c(Cc2ccc(C(=O)NS(=O)(=O)c4ccccc4C)cc2OC)cn3C)CC1 | – | – | – |
| 6.31 | – | – | CCC(CC)CNC(=O)c1ccc2c(c1)c(Cc1ccc(C(=O)NS(=O)(=O)c3ccccc3Cl)cc1OC)cn2C | – | – | – |
| 50.1 | – | – | C/C=C\c1cn(Cc2ccc(C(=O)NS(=O)(=O)c3ccccc3C)cc2OC)c2cc(C(=O)NCC(CC)CC)ccc12 | – | – | – |
| – | – | 10 | CCCCCC(C)CNC(=O)c1ccc2c(c1)c(Cc1ccc(C(=O)NS(=O)(=O)c3ccccc3C)cc1OC)cn2C (stereo not drawn) | – | – | – |
| – | 9.1 | 2 | CCCn1cc(Cc2ccc(C(=O)NS(=O)(=O)c3ccccc3C)cc2OC)c2cc(C(=O)NCC(C)C)ccc21 | 31 | 0.07 | Ratio [6]: 456 |
| – | – | 12.6 | CCC(CC)CNC(=O)c1ccc2ccn(Cc3ccc(C(=O)NS(=O)(=O)c4ccccc4C)cc3OC)c2c1 | – | – | – |
| 3.98 | 9.1 | – | CCC(CC)CNC(=O)c1ccc2c(c1)c(Cc1ccc(C(=O)NS(=O)(=O)c3ccccc3Br)cc1OC)cn2C | 21.4 | 0.84 | Ratio [6]: 25 |
| – | 7.5 | 15.8 | COc1cc(C(=O)NS(=O)(=O)c2ccccc2C)ccc1Cc1cn(C)c2ccc(C(=O)NCC(C)(C)C)cc12 | – | – | – |
| – | 8.3 | 0.398 | C=CCn1cc(Cc2ccc(C(=O)NS(=O)(=O)c3ccccc3C)cc2OC)c2cc(C(=O)NCC3CCCC3)ccc21 | 9.9 | 0.03 | – |
| – | 7.5 | 7.94 | CCCCCCC(C)CNC(=O)c1ccc2c(c1)c(Cc1ccc(C(=O)NS(=O)(=O)c3ccccc3C)cc1OC)cn2C (stereo not drawn) | – | – | – |
| – | – | 63.1 | COc1cc(C(=O)NS(=O)(=O)c2ccccc2C)ccc1Cc1cn(C)c2ccc(C(=O)N(C)CC(C)C)cc12 | – | – | – |
| – | – | 79.4 | COc1cc(C(=O)NS(=O)(=O)c2ccccc2C)ccc1Cc1cn(C)c2ccc(C(=O)NCCc3ccccc3)cc12 | – | – | – |
| 2 | 8 | – | CCC(CC)CNC(=O)c1ccc2c(c1)c(Cc1ccc(C(=O)NS(=O)(=O)c3ccccc3C)cc1OC)cn2C | 14.7 | 1.09 | AUC (Rattus norvegicus [15]): 5740 ng·h/mL; Cmax [16]: 410 ng/mL; Ratio [6]: 14 |
| – | 8.1 | 6.31 | CCCCC(CC)CNC(=O)c1ccc2c(c1)c(Cc1ccc(C(=O)NS(=O)(=O)c3ccccc3C)cc1OC)cn2C (stereo not drawn) | 8.06 | 0.28 | Ratio [6]: 29 |
| – | – | 79.4 | CCCCN(CCCC)C(=O)c1ccc2c(c1)c(Cc1ccc(C(=O)NS(=O)(=O)c3ccccc3C)cc1OC)cn2C | – | – | – |
